Most compounds without a hit are left out; they make up all but 5.9% or so of the library.
hDAT+cocaine = changed human dopamine transporter uptake under cocaine IC80; LLC-PK1 hDAT cells, [14C]-dopamine uptake with cocaine IC80; actives deviate in either direction; 110,000 compounds, 1.3% hits; B-score at 10 µM;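 active = Z score or B-score, a plate-position-corrected score, falls beyond the plate's 99.7% confidence bounds, in either direction; inactive = both scores lie inside the 99.7% bounds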;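 also: scored against the spread of the other compound wells on the same plate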
Cav32 inh = inhibitors of human Cav3.2 T-type calcium channel. B-score at 10 µM. 100,000 compounds, 4% hits. O95180. AID 449739. Cav3.2-expressing cells, Fluo-4 calcium fluorescence FDSS; hits give low values;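 active = single-dose well whose peak fluorescence ratio is a statistical outlier from its plate by either plate-standardised score or position-corrected B-score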
Target sequence (O95180 whole entry, looked up): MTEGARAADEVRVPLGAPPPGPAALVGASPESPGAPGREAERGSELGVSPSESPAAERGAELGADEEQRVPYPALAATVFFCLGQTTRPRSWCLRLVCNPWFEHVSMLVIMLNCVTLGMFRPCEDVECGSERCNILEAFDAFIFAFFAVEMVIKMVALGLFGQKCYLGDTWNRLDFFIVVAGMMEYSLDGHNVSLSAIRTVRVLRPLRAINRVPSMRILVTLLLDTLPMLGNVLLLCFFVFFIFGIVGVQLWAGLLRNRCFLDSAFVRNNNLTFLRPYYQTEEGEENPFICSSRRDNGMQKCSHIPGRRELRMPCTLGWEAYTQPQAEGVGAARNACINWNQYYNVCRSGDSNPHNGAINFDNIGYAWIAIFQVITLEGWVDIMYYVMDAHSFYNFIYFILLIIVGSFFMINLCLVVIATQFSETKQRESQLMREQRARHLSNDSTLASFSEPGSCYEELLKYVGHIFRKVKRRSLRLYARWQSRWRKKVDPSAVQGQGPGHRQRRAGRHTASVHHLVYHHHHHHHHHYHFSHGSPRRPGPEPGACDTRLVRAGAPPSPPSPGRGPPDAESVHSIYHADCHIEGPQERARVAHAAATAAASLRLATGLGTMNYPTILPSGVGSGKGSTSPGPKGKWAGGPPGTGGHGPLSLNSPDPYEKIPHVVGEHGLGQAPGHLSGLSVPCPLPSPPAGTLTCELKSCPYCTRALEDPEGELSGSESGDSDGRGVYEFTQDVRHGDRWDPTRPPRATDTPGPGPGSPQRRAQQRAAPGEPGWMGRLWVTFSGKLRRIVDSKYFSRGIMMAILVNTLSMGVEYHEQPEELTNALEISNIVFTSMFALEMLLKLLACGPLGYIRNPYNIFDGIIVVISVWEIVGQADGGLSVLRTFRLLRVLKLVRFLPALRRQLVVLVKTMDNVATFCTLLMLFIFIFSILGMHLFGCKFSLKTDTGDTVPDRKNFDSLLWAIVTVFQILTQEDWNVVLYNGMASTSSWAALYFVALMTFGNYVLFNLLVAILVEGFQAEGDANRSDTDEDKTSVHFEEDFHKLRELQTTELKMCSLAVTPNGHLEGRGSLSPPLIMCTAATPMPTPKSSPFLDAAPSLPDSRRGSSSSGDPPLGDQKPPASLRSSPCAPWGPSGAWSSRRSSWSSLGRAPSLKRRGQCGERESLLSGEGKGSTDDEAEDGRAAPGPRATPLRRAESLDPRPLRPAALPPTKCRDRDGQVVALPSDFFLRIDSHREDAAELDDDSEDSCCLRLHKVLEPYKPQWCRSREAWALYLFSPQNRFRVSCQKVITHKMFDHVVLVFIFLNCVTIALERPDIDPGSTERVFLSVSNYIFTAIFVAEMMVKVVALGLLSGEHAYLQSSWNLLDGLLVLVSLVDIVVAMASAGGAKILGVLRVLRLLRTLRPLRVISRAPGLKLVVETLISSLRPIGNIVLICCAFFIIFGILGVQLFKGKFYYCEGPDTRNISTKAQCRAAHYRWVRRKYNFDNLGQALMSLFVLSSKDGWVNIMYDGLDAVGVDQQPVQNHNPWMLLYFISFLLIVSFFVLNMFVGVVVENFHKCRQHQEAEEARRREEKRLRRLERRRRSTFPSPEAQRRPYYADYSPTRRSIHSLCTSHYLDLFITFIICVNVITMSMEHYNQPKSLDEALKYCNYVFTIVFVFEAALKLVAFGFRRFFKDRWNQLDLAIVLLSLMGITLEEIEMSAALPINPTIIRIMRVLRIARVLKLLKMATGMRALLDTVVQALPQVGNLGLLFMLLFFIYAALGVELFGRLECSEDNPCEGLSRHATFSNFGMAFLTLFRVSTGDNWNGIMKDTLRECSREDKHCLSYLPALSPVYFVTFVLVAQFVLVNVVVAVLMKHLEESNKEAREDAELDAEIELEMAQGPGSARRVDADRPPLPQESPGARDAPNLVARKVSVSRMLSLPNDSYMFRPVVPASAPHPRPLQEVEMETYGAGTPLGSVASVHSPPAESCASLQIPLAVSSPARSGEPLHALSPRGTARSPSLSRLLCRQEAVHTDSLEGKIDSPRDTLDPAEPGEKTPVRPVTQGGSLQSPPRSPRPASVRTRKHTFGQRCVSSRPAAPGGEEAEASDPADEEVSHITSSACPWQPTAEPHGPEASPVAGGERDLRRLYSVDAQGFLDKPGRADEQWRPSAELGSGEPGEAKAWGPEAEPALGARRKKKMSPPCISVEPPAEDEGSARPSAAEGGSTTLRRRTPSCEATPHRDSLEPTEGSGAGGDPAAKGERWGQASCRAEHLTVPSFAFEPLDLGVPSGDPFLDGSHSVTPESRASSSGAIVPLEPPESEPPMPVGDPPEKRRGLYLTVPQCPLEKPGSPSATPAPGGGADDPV
Measles CPE = protection of cells from measles virus | Measles virus-infected cells, CPE protection, absorbance | protection (pct of control), % at 4 µM | 140,000 compounds, 1.5% hits; in the data active = protection mostly above about 24%, no sharp cut-off; inactive = mostly below about 26%
Phagocytosis inh = macrophage phagocytosis inhibition; J774A.1 macrophage IgG-bead phagocytosis, imaging; inhibition, % at 5 µM; 110,000 compounds, 0.07% hits;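 active = inhibition above the mean of the plate negative controls plus 5 SD, cut at about 13% in these data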;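 also: phagocytic index as fraction of beads internalized from green versus red external bead signal; plate controls were DMSO negative control for no effect and cytochalasin-D positive control for full effect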
HIV Rev-RRE inh = inhibitors of HIV-1 Rev-RRE RNA interaction | 97,000 compounds, 0.79% hits | P05866 | AID 704 | inhibition, % at 8 µM | Rev peptide-RRE RNA binding, FRET;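 active = inhibition above the screen-wide mean plus 3 SD, cut at about 35% in these data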;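 also: 0% = median DMSO wells and 100% = median Neomycin B control wells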
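Test system – labelled RRE RNA duplex and labelled Rev peptide · Reagent – labelled Rev peptide · Doses – one concentration, 8 µM nominal · Incubation – 5 + 15 min at 25 °C · Signal – FRET fluorescence readout · Read-out basis – % inhibition of FRET ratio versus controls · Control set – DMSO wells as 0% and neomycin B wells as 100% inhibition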
Pyk2 oligo antag = Pyk2 (human) oligomerization antagonism; Q14289; Q293 cells, Pyk2 FERM NanoBiT luminescence; hits give low values; z-score (the deposit names both 25 µM and 10 µM); 99,000 compounds, 0.83% hits; AID 1347419;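 active = Z-score of -3 or lower, scaled per plate to the spread of control and sample wells; inactive = z-score above -3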;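 also: negative z-score means lost luminescence so less FERM oligomerization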
* marks the source's active call; other numbers are inactive results; nt = no result given; [ ] = remark or other dose.

SMILES	hDAT+cocaine	Cav32 inh	Measles CPE	Phagocytosis inh	HIV Rev-RRE inh	Pyk2 oligo antag
Cn1cc(CC(=O)Nc2cccc(C#N)c2)c2ccccc21	-0.47	-4.2*	2	3	6	3.6
COCCNC(=O)c1ccccc1NC(=O)c1ccc(Cl)c(S(=O)(=O)Nc2ccc(C)cc2C)c1	2.1	-1.1	11	2	7	-3.2*
Nn1cc(-c2ccccc2)nc1SCC(=O)N1CCN(S(=O)(=O)c2ccc(Cl)cc2)CC1	-0.43	-1.5	23*	1	nt	-0.6
O=C(NCc1ccccc1)C1=C[C@@H](c2coc3ccccc3c2=O)C[C@@H](OCc2ccc(CO)cc2)O1	1.4	-0.48	nt	nt	nt	nt
CCCn1nc2cc(C(=O)NC3CCc4ccccc43)ccc2c1OCC (stereo not given)	2.3*	0.55	13	-1	3	nt
O=C(c1ccccc1F)N(Cc1ccc2c(c1)OCO2)Cc1cc2cc3c(cc2n2nnnc12)OCO3	0.88	-1.4	12	nt	9	-2.6
Cc1noc(C)c1COc1ccc(C(=O)OCc2nnc(-c3ccc(Cl)cc3)o2)cc1	0.85	-6.3*	5	0	3	3.3
COc1ccc(C2N(c3ccccn3)C(=O)C3CCCN32)c(OC)c1 (stereo not given)	-1	-0.38	4	nt	11	0.77
O=C(NC1CCN(C(=O)Nc2cccc(F)c2)CC1)C1CCCCC1	-0.76	1.2	4	2	3	-0.25
Clc1ccc(-c2nc3ccccc3n2OCc2ccccc2)cc1	-0.17	-0.56	39*	4	18	-0.54
Nc1ccccc1C(=O)N(Cc1ccccc1)Cc1ccccc1	-1.3	-5.8*	10	nt	16	-1.2
COc1cc2c(cc1OC)C(c1ccc3c(c1)OCO3)C1=C(CC(C)(C)CC1=O)N2 (stereo not given)	nt	nt	25*	nt	0	-0.82
c1coc(CNc2ncnc3sc4c(c23)CCCCC4)c1	0.75	-0.82	3	0	8	-0.76
COc1ccc(OC)c(/C=C2\S/C(=N/NC(=O)c3ccc4ccccc4c3)NC2=O)c1	nt	nt	17	-3	nt	nt
CC(c1ccccc1)C1C(C#N)=C(N)SC(N)=C1C#N (stereo not given)	-1.3	-5*	5	0	1	-0.29
O=C(OCC#CCSc1nc2ccccc2s1)c1ccco1	-0.26	-2.3	6	-1	7	0.68
CCCOc1ccc(OCCN2CCCC(C)C2)cc1 (stereo not given)	nt	nt	14	-1	nt	nt
Cc1cccc(/C(N)=N/OC(=O)COc2ccc(Cl)c(C)c2)c1	nt	nt	23*	6	nt	nt
Cc1ccc(-c2nnc(N3CCN(C(=O)c4ccco4)CC3)c3ccccc23)cc1	2.9*	0.0084	1	-1	nt	-1.2
N#CCCn1cc(C(=O)Nc2ccccc2Br)c(-c2cc3ccccc3o2)n1	nt	nt	31	3	nt	nt
CC(C)(C)c1ccc(S(=O)(=O)N2CCSC2)cc1	nt	nt	9	-5	nt	nt
O=C(c1cccn2c(=O)c3ccccc3nc12)N1CCN(Cc2ccc3c(c2)OCO3)CC1	3.2*	-1.7	-1	4	0	0.44
COC(=O)C1=C(C(=O)OC)[C@@H]2N(C)c3ccc(OC)cc3[C@@]23C[C@@H](C(=O)OC)N(C(=O)NC2CCCCC2)C3=N1	1.1	0.46	nt	nt	nt	nt
O=C(c1cc(Cl)ccc1[N+](=O)[O-])N1CCc2ccccc2C1	nt	nt	5	-4	nt	nt
CCCc1cc(-c2[nH]ncc2-c2ccc3c(c2)OCCCO3)c(O)cc1OC	0.77	-1	12	3	14	nt
SMILES	hDAT+cocaine	Cav32 inh	Measles CPE	Phagocytosis inh	HIV Rev-RRE inh	Pyk2 oligo antag
O=S(=O)(NCCOCCNS(=O)(=O)c1ccccc1)c1ccccc1	nt	nt	6	nt	10	0.28
Cc1ccc(C2N(C)c3ccccc3-c3nc4ccccc4n32)o1 (stereo not given)	0.072	-5.4*	7	-1	4	-1.1
CC(C)c1ccc(C(=O)NNC(=O)C2CC=CCC2C(=O)O)cc1 (stereo not given)	nt	nt	29*	-1	nt	nt
O=C(Nc1ccccc1N1CCOCC1)c1ccc2ccccc2n1	-0.28	0.54	5	3	7	-3.6*
Cc1nn(Cc2cccc(C(=O)Nc3ccn(Cc4ccccc4F)n3)c2)c(C)c1[N+](=O)[O-]	0.009	-4.3*	3	nt	9	-0.13
CCn1cc(C(=O)NCc2ccco2)c(=O)c2cc(S(=O)(=O)N3CCCCCC3)ccc21	1.2	-2.2	nt	2	2	-0.66
O=C(CSc1nnc(-c2ccc(Cl)cc2)n1Cc1ccco1)Nc1ccc2c(c1)OCCO2	1.3	-4	3	-1	nt	0.04
CC(=O)c1ccc(NC(=O)C(C)OC(=O)c2ccc(NS(=O)(=O)c3ccc(F)c(F)c3)cc2)cc1 (stereo not given)	nt	nt	25	-6	nt	nt
COc1ccc(C2C(C(=O)c3cccs3)=C(O)C(=O)N2c2nnc(C)s2)cc1OC (stereo not given)	-0.0073	-1	26	nt	107*[fluorescence artefact?]	-0.84
Cc1cc(SC(C)C(=O)Nc2ncc(Cl)cc2Cl)nc2ccccc12 (stereo not given)	nt	nt	26*	-4	nt	nt
O=[N+]([O-])c1ccc(CCNc2cccc3ccccc23)c([N+](=O)[O-])c1	nt	nt	20	nt	nt	nt
OCCCNC(=S)Nc1ccc2nc(-c3ccccn3)c(-c3ccccn3)nc2c1	0.37	0.74	22	nt	36*	-1.3
O=C(COc1ccc(N2C(=O)c3ccccc3C2=O)cc1)c1ccccc1	nt	nt	20	-9	nt	nt
O=S(=O)(c1cc(Cl)ccc1Cl)N1CC2CCCN2c2ccc(C(F)(F)F)cc21 (stereo not given)	0.38	-1.6	16	nt	17	-0.67
Cc1cc(C(=O)CSc2nc3ccccc3[nH]2)c(C)n1CC1CCCO1 (stereo not given)	0.3	-3.1	39*	nt	0	0.58
O=C(CC1CCCCC1)c1c(O)c2ccccc2oc1=O	-0.013	-7.6*	25	-1	0	0.23
CCCC(C)NS(=O)(=O)c1ccc(OC)c(C)c1 (stereo not given)	-0.0075	-0.7	3	0	8	-1.1
O=c1cc(Cl)[nH]c(=O)n1CCNc1ncc(C(F)(F)F)cc1Cl	-0.14	-0.99	2	-1	52*	-1.4
O=C(O)c1sc2cc(C(F)(F)F)cnc2c1-c1ccccc1	0.64	0.058	15	nt	8	0.09
Cc1ccc(C)c(NC(=O)/C(C#N)=C/c2ccc(Sc3nncn3C)c([N+](=O)[O-])c2)c1	nt	nt	25	nt	nt	nt
CCOC(=O)c1nn(-c2ccc(C)cc2)c(C)c1C(C)=O	0.89	0.4	25	1	2	-0.01
CCC(C)(C)NC(=O)C(c1cccc(OC)c1)N(C(=O)c1ccn[nH]1)c1cccc(OC)c1 (stereo not given)	1.9	-5.1*	14	1	-1	-1.4
O=C(Nc1ccccc1)c1ccc(NCc2cccnc2)c(S(=O)(=O)N2CCOCC2)c1	-8*	0.94	2	-2	11	-1.8
CCCN1C(=O)c2ccc(C(=O)Nc3nccs3)cc2C1=O	-0.29	0.15	10	nt	2	-0.75
Cn1cccc1/C=C1\CC(C(C)(C)C)C/C(=C\c2cccn2C)C1=O (stereo not given)	-1.2	-9.1*	18	1	125*[fluorescence artefact?]	0.34

Compound activity from PubChem BioAssay.
